Assay results as given in ChEMBL document CHEMBL4811273, “Discovery of a novel series of GPR119 agonists: Design, synthesis, and biological evaluation of N-(Piperidin-4-yl)-N-(trifluoromethyl)pyrimidin-4-amine derivatives” (Bioorg Med Chem, 2021).
≈ marks a conversion by molar mass, not a printed value. Calls of active or inactive are those of the source. The rule behind the calls is not given here.

Key:
[1] = target: T1, Glucose-dependent insulinotropic receptor (Homo sapiens, UniProt Q8TDV5); test: Agonist activity at human GPR119 expressed in CHO cells co-expressing cyclic AMP response element-luciferase reporter gene incubated for 2 hrs by steady-glo luciferase assay; format: functional, cell-based
T1 sequence (Q8TDV5 whole entry): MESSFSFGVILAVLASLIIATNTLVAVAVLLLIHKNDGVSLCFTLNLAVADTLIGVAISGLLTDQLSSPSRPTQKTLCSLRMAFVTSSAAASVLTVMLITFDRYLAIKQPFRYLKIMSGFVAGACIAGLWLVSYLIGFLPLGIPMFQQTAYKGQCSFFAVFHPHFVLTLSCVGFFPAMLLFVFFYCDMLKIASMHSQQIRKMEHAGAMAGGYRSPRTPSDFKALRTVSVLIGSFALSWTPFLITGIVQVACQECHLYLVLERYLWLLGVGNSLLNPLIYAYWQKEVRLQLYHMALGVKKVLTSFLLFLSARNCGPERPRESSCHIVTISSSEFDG
Procedure, shortened: (§1)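 CHO cells stably expressing human or rat GPR119 were seeded at 10,000 cells/well in MEMα with 10% FBS and Geneticin and grown overnight at 37 °C. After one wash, cells were exposed to compounds at various concentrations in MEMα/20 mM HEPES/0.1% BSA for 2 h. cAMP-driven luciferase was read with Steady-Glo and normalized to vehicle and reference wells. EC50 is the mean, n = 2.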

[2] = Hepatic clearance in rat liver microsomes measured up to 30 mins by LC/MS/MS analysis; format: ADME, Microsome; details: read-out: CLH
Procedure, shortened: (§2)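 Human or rat liver microsomes (0.2 mg/mL protein) were incubated with 1 μM compound in 50 mM potassium phosphate, pH 7.4. The reaction was started with an NADPH-generating system and stopped with acetonitrile at 15 and 30 min. Parent compound was quantified by LC/MS/MS, and CLint (μL/min/mg) was taken from the slope of the concentration–time plot.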

[3] = Aqueous solubility of the compound at pH 6.8 by HPLC analysis; format: physicochemical; details: buffer
Procedure, shortened: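 DMSO stock solutions were added in small volumes to aqueous buffer at pH 6.8 and incubated. Precipitate was removed by filtration, and the filtrate was quantified by HPLC.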

[4] = Hepatic clearance in human liver microsomes measured up to 30 mins by LC/MS/MS analysis; format: ADME, Microsome; details: read-out: CLH; procedure, shortened: as §2
[5] = Partition coefficient, logD between 1-octanol and pH 7.4 aqueous buffer by chromatographic analysis; format: physicochemical; details: 1-octanol/pH 7.4 aqueous buffer
Procedure, shortened: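 LogD between 1-octanol and aqueous buffer at pH 7.4 was determined by a chromatographic procedure adapted from a published method.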

hERG (KCNH2) = hERG (KCNH2) (Homo sapiens, UniProt Q12809); test: Inhibition of human ERG expressed in CHO cells at 10 uM at holding potential of -80 mV by patch clamp method; format: cell-based; details: CHO cells expressing human ERG
[6] = Intrinsic clearance in human liver microsomes; format: ADME, Microsome; details: read-out: CLH; procedure, shortened: as §2
Rattus norvegicus [7] = test: Antidiabetic activity in orally dosed NSTZ1.5 rat assessed as reduction in insulin level administered 60 mins prior to glucose challenge and measured up to 60 mins by OGTT; format: functional, organism-based; details: dose 0.3-3 mg/kg
[8] = target: T2, Glucose-dependent insulinotropic receptor (Rattus norvegicus, UniProt Q7TQN8); test: Agonist activity at rat GPR119 expressed in CHO cells co-expressing cyclic AMP response element-luciferase reporter gene incubated for 2 hrs by steady-glo luciferase assay; format: functional, cell-based; procedure, shortened: as §1
T2 sequence (Q7TQN8 whole entry): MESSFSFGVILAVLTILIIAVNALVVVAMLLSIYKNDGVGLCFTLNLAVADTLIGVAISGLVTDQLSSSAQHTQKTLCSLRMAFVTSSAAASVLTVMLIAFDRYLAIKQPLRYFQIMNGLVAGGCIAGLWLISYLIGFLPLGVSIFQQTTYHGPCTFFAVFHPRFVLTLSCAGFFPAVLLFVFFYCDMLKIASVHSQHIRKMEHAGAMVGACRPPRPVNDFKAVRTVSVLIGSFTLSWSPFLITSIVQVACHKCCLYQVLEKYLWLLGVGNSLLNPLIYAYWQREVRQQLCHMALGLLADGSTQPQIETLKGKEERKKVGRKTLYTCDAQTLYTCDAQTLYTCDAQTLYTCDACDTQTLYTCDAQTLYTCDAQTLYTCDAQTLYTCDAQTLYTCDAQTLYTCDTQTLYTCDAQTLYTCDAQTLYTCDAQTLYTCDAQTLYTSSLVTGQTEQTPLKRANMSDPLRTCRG

[9] = AUC in […] at 1 mg/kg, po administered as cassette dose by LC/MS/MS analysis; format: ADME, organism-based, Rattus norvegicus; design: dose 1 mg/kg; details: in vivo
[10] = Volume of distribution at steady state in rat at 0.1 mg/kg, iv administered as cassette dose by LC/MS/MS analysis; format: ADME, organism-based; details: in vivo
Procedure, shortened: (§3)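 Intravenous cassette dosing at 0.1 mg/kg in rats (the methods text says non-fasted mice). Plasma was obtained from blood samples, deproteinized, centrifuged, and analysed by LC/MS/MS.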

[11] = Mean residence time in rat at 1 mg/kg, po administered as cassette dose by LC/MS/MS analysis; format: ADME, organism-based; details: in vivo
Procedure, shortened: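 Rat cassette PK. Oral dose 1 mg/kg in 0.5% methylcellulose aqueous solution. The methods text says non-fasted mice. Blood was collected after dosing, and plasma was deproteinized and centrifuged. Compound in the supernatant was measured by LC/MS/MS.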

Rattus norvegicus [12] = test: Antidiabetic activity in NSTZ1.5 rat assessed as reduction in plasma glucose level at 0.3 to 3 mg/kg, po administered 60 mins prior to glucose challenge and measured up to 60 mins by OGTT; format: functional, organism-based; details: dose 0.3-3 mg/kg
[13] = target: T2, Glucose-dependent insulinotropic receptor; test: Agonist activity at rat GPR119 in golden hamster HIT-T15 cells assessed as induction of glucose-induced insulin secretion after 2 hrs by A1phaLISA; format: functional, cell-based
Procedure, shortened: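 Hamster HIT-T15 beta cells were seeded at 5 × 10^4 cells/well and pre-incubated 2 h in KRBH with 0.2% BSA. They were then incubated 2 h at 37 °C with compound in KRBH containing 0.2% fatty-acid-free BSA and 10 mmol/L glucose. Secreted insulin was quantified by AlphaLISA. EC50 from n = 2.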

[14] = Oral bioavailability in […] at 1 mg/kg administered as cassette dose by LC/MS/MS analysis; format: ADME, organism-based, Rattus norvegicus; details: in vivo
[15] = Clearance in rat at 0.1 mg/kg, iv administered as cassette dose by LC/MS/MS analysis; format: ADME, organism-based; details: in vivo; procedure, shortened: as §3
[16] = target: T2, Glucose-dependent insulinotropic receptor; test: Agonist activity at rat GPR119 in GLUTag cells assessed as induction of GLP-1 secretion after 2 hrs by ELISA; format: functional, cell-based
Procedure, shortened: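 Murine GLUTag L cells were seeded at 1 × 10^4 cells/well on poly-L-lysine and moved overnight to low-glucose DMEM. After a Hank's wash, cells were incubated 2 h at 37 °C with compound in KRBH containing 0.2% fatty-acid-free BSA and 10 mmol/L glucose. Active GLP-1 in the supernatant was measured by ELISA. EC50 from n = 2.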

hERG (KCNH2), sequence (Q12809 whole entry): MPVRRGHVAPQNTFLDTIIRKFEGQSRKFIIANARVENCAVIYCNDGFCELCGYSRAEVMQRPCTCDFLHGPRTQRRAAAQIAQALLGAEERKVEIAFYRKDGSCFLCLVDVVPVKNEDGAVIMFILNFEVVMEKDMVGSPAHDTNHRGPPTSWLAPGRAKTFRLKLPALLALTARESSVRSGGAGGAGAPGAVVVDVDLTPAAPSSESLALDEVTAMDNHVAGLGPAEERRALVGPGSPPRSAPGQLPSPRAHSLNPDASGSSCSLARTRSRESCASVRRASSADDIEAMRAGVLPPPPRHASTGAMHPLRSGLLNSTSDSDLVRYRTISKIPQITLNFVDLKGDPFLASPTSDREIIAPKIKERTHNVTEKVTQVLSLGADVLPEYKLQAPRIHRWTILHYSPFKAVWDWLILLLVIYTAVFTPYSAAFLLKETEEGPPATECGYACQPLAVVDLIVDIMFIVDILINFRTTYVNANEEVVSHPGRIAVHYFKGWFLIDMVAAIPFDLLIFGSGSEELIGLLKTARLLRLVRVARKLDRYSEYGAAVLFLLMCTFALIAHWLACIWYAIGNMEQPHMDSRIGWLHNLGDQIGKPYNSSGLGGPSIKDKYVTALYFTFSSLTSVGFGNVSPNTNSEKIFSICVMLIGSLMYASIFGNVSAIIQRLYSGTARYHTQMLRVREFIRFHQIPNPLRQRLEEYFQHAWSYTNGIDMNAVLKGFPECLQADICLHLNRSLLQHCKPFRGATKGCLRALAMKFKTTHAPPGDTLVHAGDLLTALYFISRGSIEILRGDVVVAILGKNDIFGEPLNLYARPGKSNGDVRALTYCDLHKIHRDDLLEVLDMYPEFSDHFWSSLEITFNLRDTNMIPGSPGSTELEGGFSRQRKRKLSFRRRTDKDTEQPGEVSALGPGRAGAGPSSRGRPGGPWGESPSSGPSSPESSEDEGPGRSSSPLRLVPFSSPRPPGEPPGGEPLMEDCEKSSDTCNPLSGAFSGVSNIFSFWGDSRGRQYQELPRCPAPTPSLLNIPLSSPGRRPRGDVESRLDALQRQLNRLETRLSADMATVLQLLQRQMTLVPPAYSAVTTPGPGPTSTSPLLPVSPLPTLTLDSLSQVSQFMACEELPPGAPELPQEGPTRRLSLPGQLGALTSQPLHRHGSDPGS

Structure (SMILES) | EC50 [1] | logD [5] | inhibition at 10 µM (hERG (KCNH2)) | other results
CC(C)(C)OC(=O)N1CCC(N(c2cc(O[C@H]3CC[C@H](S(C)(=O)=O)CC3)ncn2)C(F)(F)F)CC1 | 270 nM | – | – | –
CC(C)c1noc(N2CCC(N(c3cc(OC4CCN(S(C)(=O)=O)CC4)ncn3)C(F)(F)F)CC2)n1 | 2.7 nM | – | – | microsomal CLint [2]: 36 µL/min/mg; solubility [3]: 29 µg/mL (≈ 54.4 µM); microsomal CLint [4]: 108 µL/min/mg
CC(C)(C)OC(=O)N1CCC(N(c2cc(OC3CCN(S(C)(=O)=O)CC3)ncn2)C(F)(F)F)CC1 | 3.6 nM | – | – | –
CS(=O)(=O)N1CCC(Oc2cc(N(C3CCN(c4nc(C5CC5)no4)CC3)C(F)(F)F)ncn2)CC1 | 5.4 nM | – | – | microsomal CLint [2]: 13 µL/min/mg; solubility [3]: 15 µg/mL (≈ 28.2 µM); microsomal CLint [4]: 31 µL/min/mg
CN(c1cc(N2CCc3cc(S(C)(=O)=O)ccc32)ncn1)C1CCN(C(=O)OC(C)(C)C)CC1 | 21 nM | 3.2 | 85% | –
COCCN(c1cc(N2CCc3cc(S(C)(=O)=O)ccc32)ncn1)C1CCN(C(=O)OC(C)(C)C)CC1 | 29 nM | 3.4 | 120% | –
CC(C)(C)OC(=O)N1CCC(N(c2cc(OC3CN(S(C)(=O)=O)C3)ncn2)C(F)(F)F)CC1 | 7100 nM | – | – | –
CC(C)(C)OC(=O)N1CCC(N(c2cc(NC3CCN(S(C)(=O)=O)CC3)ncn2)C(F)(F)F)CC1 | 43 nM | – | – | –
CC(C)c1noc(N2CCC(Oc3cc(N4CCc5cc(N6CCC[C@H](O)C6=O)ccc54)ncn3)CC2)n1 | – | – | – | microsomal CLint [6]: 10 µL/min/mg
CN(c1cc(N(C2CCN(C(=O)OC(C)(C)C)CC2)C(F)(F)F)ncn1)C1CCN(S(C)(=O)=O)CC1 | > 10000 nM | – | – | –
CCN(c1cc(N2CCc3cc(S(C)(=O)=O)ccc32)ncn1)C1CCN(C(=O)OC(C)(C)C)CC1 | 14 nM | 3.5 | 116% | –
CCCN(c1cc(N2CCc3cc(S(C)(=O)=O)ccc32)ncn1)C1CCN(C(=O)OC(C)(C)C)CC1 | 18 nM | 4 | 94% | –
CC(C)(C)OC(=O)N1CCC(N(c2cc(OCC3CN(S(C)(=O)=O)C3)ncn2)C(F)(F)F)CC1 | 960 nM | – | – | –
CC(C)(F)c1noc(N2CCC(N(c3cc(OC4CCN(S(C)(=O)=O)CC4)ncn3)C(F)(F)F)CC2)n1 | 4.6 nM | – | 19% | Activity (Rattus norvegicus [7]): Dose-Dependent Effect; microsomal CLint [2]: < 1 µL/min/mg; EC50 [8]: 24 nM; AUC [9]: 1540 ng·h/mL; Vdss [10]: 1.27 L/kg; solubility [3]: 21 µg/mL (≈ 38.1 µM); MRT [11]: 4.05 h; microsomal CLint [4]: 27 µL/min/mg; Activity (Rattus norvegicus [12]): Active; EC50 [13]: 4.8 nM; microsomal CLint [6]: 27 µL/min/mg; bioavailability [14]: 57%; clearance [15]: 6.22 mL/min/kg; EC50 [16]: 3.8 nM
CC(C)(C)OC(=O)N1CCC(N(CC2CC2)c2cc(N3CCc4cc(S(C)(=O)=O)ccc43)ncn2)CC1 | 51 nM | 4.1 | 100% | –
CC(C)(C)OC(=O)N1CCC(N(c2cc(N3CCc4cc(S(C)(=O)=O)ccc43)ncn2)C(F)(F)F)CC1 | 2.5 nM | 4.1 | 13% | –
CC(C)c1noc(N2CCC(N(c3cc(N4CCc5cc(S(C)(=O)=O)ccc54)ncn3)C(F)(F)F)CC2)n1 | 2.9 nM | 3.79 | – | solubility [3]: < 0.22 µg/mL
CC(C)(C)OC(=O)N1CCC(Nc2cc(N3CCc4cc(S(C)(=O)=O)ccc43)ncn2)CC1 | 300 nM | 2.7 | 80% | –
